Source: PubChem (Broad Institute)
This is a sample that favours compounds with a hit; in the whole collection about 3.5% have one here.
esBAF inh – SWI/SNF esBAF complex inhibition; mouse ES cells, Bmi1-luciferase knock-in reporter, 24 h; 100% = twice the neutral-well signal; reporter increase, % at 12.5 µM; 350,000 tested, 2% active; AID 602393; in the data active = activation above about 40%; inconclusive = no clear call, values can overlap the other calls;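 note: 0% = median of the plate's neutral control wells and 100% = double that signal; a rise in the Bmi1 reporter signal indicates esBAF inhibition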
MITF TRPM1 HTS – MITF TRPM1 promoter activation in melanoma cells. SK-MEL-5 TRPM1-promoter luciferase, 24 h; % of positive control, neutral wells = 0. activation, % at 12.5 µM. 300,000 tested, 0.75% active;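 active = mean activation of at least 80% with every replicate also reaching 80%; inconclusive = mean reaches 80% but some replicate falls short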;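 note: 0% = neutral control wells and 100% = parthenolide positive control wells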
Env fusion inh – inhibitors of HIV Env-mediated cell fusion; inhibition, % at 12.3 µM; AID 651610; HeLa-JRFL Env/CEM21 cell fusion, luciferase; 360,000 tested, 1.1% active;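 active = mean replicate inhibition score of at least 50 and every replicate individually at or above 50; inconclusive = only one of the two criteria met; inactive = mean below 50 and not all replicates reaching 50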;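 note: 0% = plate neutral controls and 100% = maraviroc near 300 nM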
Wnt bcat act – activates Wnt/beta-catenin signaling in a reporter cell assay; 300,000 tested, 1.2% active; activation, % at 9.35 µM; activator, plate reader; in the data active = activation above about 30%, passing the limit was not always enough; inconclusive = no clear call, values can overlap the other calls;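 note: 0% = neutral control wells and 100% = positive control wells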
ERAP1 inh – ERAP1 (human) enzyme inhibition. inhibition, % at 10.7 µM. Q9NZ08. AID 652197. recombinant ERAP1, Leu-AMC fluorescence, 60 min. 340,000 tested, 0.15% active;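 active = mean replicate inhibition of at least 30%, or all replicates individually reaching that 30% level; inactive = mean below 30% and not every replicate reaching it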;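 note: 0% = neutral control wells and 100% = L-leucinethiol positive control wells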
Cneo AK release – Cryptococcus neoformans lysis via adenylate kinase release; C. neoformans lysis, adenylate kinase release luminescence, 4 h; normalised: neutral wells 0, clomiphene wells 100; lysis activity, % at 15 µM; 360,000 tested, 0.2% active; AID 651654;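 active = mean lysis activity across replicates of at least 80%, whatever share of replicates individually reach that level; inactive = mean lysis activity below 80%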
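Material: C. neoformans cells | Amount: Yeast cell density of 5 × 10^6 cells/mL | Medium: Fresh YPD growth medium | Dosing: Single dose | Times: Static 4 h at 37 °C with compound, 1 h detection | Detection: AK luminescence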
Active calls of the source: *; i = inactive; u = inconclusive; x = no result given; ! = repeats disagree; [ ] = another dose, or the depositor's remark.

SMILES	esBAF inh	MITF TRPM1 HTS	Env fusion inh	Wnt bcat act	ERAP1 inh	Cneo AK release
Cc1cnn(-c2cc(Oc3ccccc3)ncn2)c1	64.6*	u	x	x	x	2.1
CCC(O)(CC)C(=O)NN(C(=O)Nc1csc2c1CCCC2)c1ccccc1	-21.9	-8.6	62.1*	x	x	-3.0
CCCN(C)C[C@@H]1OCc2cnnn2CCCC(=O)N([C@@H](C)CO)C[C@@H]1C	-8.3	x	x	x	0.2	-1.7
COCC(=O)N1[C@@H]2c3ccc(C4=CCCC4)c(=O)n3C[C@@H]2[C@@H](CO)[C@@H]1C(=O)N1CCCCC1	0.6	x	x	x	0.8	-5.4
COc1cc(CN2CC3(CCN(S(=O)(=O)c4cn(C)cn4)CC3)c3c(n(C)c4cc(OC)ccc34)[C@H]2CO)cc(OC)c1	x	x	x	x	-0.5	x
C[C@@H]1CN([C@@H](C)CO)S(=O)(=O)c2ccc(-c3ccccc3F)cc2O[C@H]1CN(C)C(=O)C1CC1	3.8	x	0.0[16.7 µM]	x	-3.6	-1.8
CN(C)CCCNC(=O)C[C@H]1CC[C@@H](NS(=O)(=O)c2ccc(F)cc2)[C@H](CO)O1	-1.3	x	-20.5[16.7 µM]	x	-2.5	55.1
COc1ccc(NC(=O)CSc2nnc(Cc3cccs3)n2-c2ccc(C)cc2)cc1	-8.0	-17.6	x	2.0	-6.5	-2.0
COCCNC(=O)c1cc(-c2ccc(-c3ccccc3)cc2)nc2ccccc12	47.4*	49.3	-47.6	9.4	-0.5	-1.3
C[C@@H]1CN([C@@H](C)CO)C(=O)c2ccccc2-c2ccccc2CO[C@@H]1CN(C)C(=O)CCC(F)(F)F	2.0	x	14.7[16.7 µM]	x	x	0.1
CN(Cc1ccccc1F)c1ncnc2sccc12	4.1	-3.5	10.9	-4.7	1.0	-0.8
CCNC(=O)Nc1ccc2c(c1)C(=O)N(C)[C@@H]1CC[C@@H](CC(=O)NCC3CC3)O[C@@H]1CO2	-4.4	x	10.0[16.7 µM]	x	x	1.0
CCNC(=O)C[C@@H]1CC[C@@H]2[C@@H](COc3ccc(NC(=O)Nc4ccccc4OC)cc3C(=O)N2C)O1	-1.2	x	-3.2[16.7 µM]	x	-1.7	-1.0
Cc1cc(C)c2[nH]c(O)c(N=NC3=NC(=O)CS3)c2c1	-2.3	17.4	3.2	5.5	x	x
O=C(c1ccc(Cl)c(Cl)c1)N1CCC(=O)N(C(COCc2cccc(C(F)(F)F)c2)Cc2ccccc2)CC1 (stereo unspecified)	2.8	1.4	79.8*	-4.6	-1.9	2.5
CCN(CC)c1nc(Nc2ccccc2)nc(Oc2ccc(=O)[nH]n2)n1	1.6	-3.4	90.9*	x	x	-3.8
O=C(c1ccc(F)cc1)N1CC(=O)N2[C@H](CO)[C@@H](c3ccc(-c4cccnc4)cc3)[C@H]2C1	x	x	x	x	1.4	x
C[C@H](O)C#Cc1ccc2c(c1)O[C@H](CN(C)C(=O)Cc1ccccn1)[C@@H](C)CN([C@H](C)CO)S2(=O)=O	-0.8	x	-0.7[16.7 µM]	x	-0.1	-6.7
CO[C@@H]1CN(C)C(=O)c2cc(NC(C)=O)ccc2OC[C@@H](C)N(CC2CC2)C[C@H]1C	-4.2	x	x	x	-3.5	0.4
C[C@H]1CN([C@@H](C)CO)C(=O)c2ccccc2-c2ccccc2CO[C@@H]1CN(C)C(=O)CCC(F)(F)F	1.0	x	56.8*[16.7 µM]	x	x	x
COCC(=O)N1CC[C@@H]2[C@H]1c1cc(-c3ccccc3)ccc1N(C)[C@H]2CO	-7.9	x	x	x	3.8	6.6
CC1CCN(S(=O)(=O)c2cc(C(=O)N3CCN(c4ccccc4)CC3)ccc2Br)CC1	-9.5	x	72.1*	-5.0	-2.0	1.7
CCCC(=O)Nc1ccc2c(c1)C(=O)N(C)C[C@H](OC)[C@@H](C)CN(CCc1ccccc1)[C@H](C)CO2	1.5	x	x	x	2.5	-1.3
Cc1ccc(N=c2c([N+](=O)[O-])nn(-c3ccccc3)n2O)c(C)c1	67.0*	20.8	x	-2.9	2.2	-7.0
Oc1ccccc1C=NN=Cc1c(O)ccc2ccccc12	x	28.7	-94.1	48.4*	1.1	x
SMILES	esBAF inh	MITF TRPM1 HTS	Env fusion inh	Wnt bcat act	ERAP1 inh	Cneo AK release
COC(=O)[C@]1(C)N[C@H](CN(C)C(=O)Nc2ccc(C)cc2)[C@@H]2C(=O)N(Cc3ccccc3)C(=O)[C@@H]21	-2.1	10.9	63.7*	-0.3	-0.5	0.5
C/C(=N\N(C)C)C1=C(O)c2ccccc2C1=O	x	12.8	-26.9	12.7	x	x
O=S(=O)(N[C@@H]1CC[C@H](CCn2cc(Cc3ccccc3)nn2)O[C@H]1CO)c1ccccc1F	-3.2	x	x	x	-0.8	-1.2
Oc1ccc(-c2csc(Nc3ccccn3)n2)c(O)c1	79.9*	x	-214.0	13.1	7.7	-4.2
CCN1[C@H](C(=O)NCCc2cn(C)cn2)[C@@H](CO)[C@@H]2Cn3c(ccc(-c4ccncc4)c3=O)[C@@H]21	-8.1	x	x	x	-2.1	-2.4
COc1cccc(S(=O)(=O)N(C)C[C@H]2OCc3ccccc3-c3c(n(C)c4ccccc34)C(=O)N([C@@H](C)CO)C[C@H]2C)c1	-1.7	x	-103.7[16.7 µM]	x	-0.2	-2.0
CN(C)CCn1c(NC(=O)c2ccc(Cl)cc2)nc2ccccc21	55.6*	27.0	-37.9	x	x	-1.0
CCOc1cccc(C(=O)Nc2ccc(N(CC)CC)cc2)c1	43.6*	36.9	-89.3	x	x	-8.0
CN(CC(=O)Nc1cccc(F)c1)C(=O)CCNC(=O)c1ccco1	x	0.0	-8.5	48.9*	-2.9	x
CCOC(=O)c1nn(-c2ccc(Br)cc2)cc1C(=O)c1cccc2ccccc12	78.2*	72.8	-1.9	x	x	-0.3
COc1ccccc1OCCSc1nc2ccccc2c(=O)[nH]1	63.8*	51.5	-21.5	43.9*	x	4.6
Cc1ccc(S(=O)(=O)N(C)C[C@@H]2OCCCC[C@H](C)Oc3ccc(NC(=O)c4ccncc4)cc3C(=O)N([C@H](C)CO)C[C@H]2C)cc1	12.1	x	9.3[16.7 µM]	x	-0.7	6.0
CC(=O)N(C)C[C@H]1Oc2cc(C#Cc3ccc(F)cc3)ccc2S(=O)(=O)N([C@H](C)CO)C[C@@H]1C	-17.7	x	x	x	-2.3	110.2*
CCC(=O)N(C)C[C@@H]1Oc2cc(-c3ccc(C)cc3)ccc2S(=O)(=O)N([C@@H](C)CO)C[C@H]1C	-2.3	x	-18.1[16.7 µM]	x	0.4	-1.8
CC(=O)Nc1nc(C)c(-c2csc(Nc3ccccn3)n2)s1	x	13.4	4.6	52.0*!	5.3	x
CC(=C/c1ccco1)/C=N/N1CCN(c2ccccc2)CC1	48.9*	x	-151.8	x	x	2.0
COc1cccc(-c2nc(-c3ccc(NC(=O)c4ccncc4)cc3)no2)c1	20.4	x	-34.9	x	x	-0.9
C[C@@H]1CN([C@@H](C)CO)C(=O)c2cc(NC(=O)NC3CCCCC3)ccc2O[C@@H](C)CCCCO[C@@H]1CN(C)S(=O)(=O)c1cn(C)cn1	7.1	x	-23.9[16.7 µM]	x	-4.4	4.0
CC(C)CNC(=O)c1cc(-c2ccc3c(c2)OCO3)on1	2.6	x	-143.5	35.0*	0.1	1.3
Cc1ccc(S(=O)(=O)N2CCC(=O)N(C(COCc3cccc(C(F)(F)F)c3)Cc3ccccc3)CC2)cc1 (stereo unspecified)	-18.7	16.1	56.1*	-7.0	-1.3	-0.1
CC(/C=N/NC(=O)Cc1cccs1)=C\c1ccco1	x	37.2	-61.6	x	x	-0.9
CC(C)NC(=O)Nc1ccc2c(c1)C(=O)N([C@@H](C)CO)C[C@@H](C)[C@H](CN(C)S(=O)(=O)c1cccs1)O2	-0.8	x	12.8[16.7 µM]	x	x	x
